# Numbered stars: 1 amine (or outer) side, 2 acyl side, 3 side chain; on linkers, the order of the positions; unused ones are H or OH. Bridge positions count the residues as written; N and C are the ends. Square brackets hold non-standard residues; d marks the D form. Peptide text beside a SMILES is read from it. Bip(4'-CONH2) = NC(=O)c1ccc(-c2ccc(C[C@H](N)C(=O)O)cc2)cc1; Pro(trans-4-Ph) = O=C(O)[C@@H]1C[C@@H](c2ccccc2)CN1; X1 = O=C([C@@H]1C[C@@H](C(F)(F)F)CN1[*:1])[*:2]; Phe(4-CONH2) = NC(=O)c1ccc(C[C@H](N)C(=O)O)cc1; Pro(4,4-F2) = O=C(O)[C@@H]1CC(F)(F)CN1; NHCH2CH2SCH2CO = O=C(CSCCN[*:1])[*:2]; NMeY = CN[C@@H](Cc1ccc(O)cc1)C(=O)O; Lys(Me2) = CN(C)CCCC[C@H](N)C(=O)O; NMeR = CN[C@@H](CCCNC(=N)N)C(=O)O; NMeF = CN[C@@H](Cc1ccccc1)C(=O)O; tBuAla = CC(C)(C)C[C@H](N)C(=O)O; 3Pal = N[C@@H](Cc1cccnc1)C(=O)O; Tic = O=C(O)[C@@H]1Cc2ccccc2CN1; Pip = O=C(O)[C@@H]1CCCCN1
# Assays:
# [1] = biological target: T1, Nicotinamide N-methyltransferase (Homo sapiens, UniProt P40261); assay: Inhibition of human recombinant NNMT using nicotinamide and SAM as substrate assessed as reduction in 1-methyl-nicotinamide formation incubated for 22 to 24 hrs by RapidFire Mass spectroscopy
# T1 sequence (P40261 whole entry): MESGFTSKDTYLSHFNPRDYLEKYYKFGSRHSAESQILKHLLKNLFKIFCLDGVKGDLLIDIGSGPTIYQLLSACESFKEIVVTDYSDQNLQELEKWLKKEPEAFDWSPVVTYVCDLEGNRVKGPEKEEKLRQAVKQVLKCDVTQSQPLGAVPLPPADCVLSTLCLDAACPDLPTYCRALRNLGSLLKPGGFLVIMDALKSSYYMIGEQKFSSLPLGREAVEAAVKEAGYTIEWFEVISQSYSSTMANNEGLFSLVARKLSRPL
# [2] = biological target: T2, Nicotinamide N-methyltransferase (Mus musculus, UniProt O55239); assay: Inhibition of mouse recombinant NNMT using nicotinamide and SAM as substrate assessed as reduction in 1-methyl-nicotinamide formation incubated for 22 to 24 hrs by RapidFire Mass spectroscopy
# T2 sequence (O55239 whole entry): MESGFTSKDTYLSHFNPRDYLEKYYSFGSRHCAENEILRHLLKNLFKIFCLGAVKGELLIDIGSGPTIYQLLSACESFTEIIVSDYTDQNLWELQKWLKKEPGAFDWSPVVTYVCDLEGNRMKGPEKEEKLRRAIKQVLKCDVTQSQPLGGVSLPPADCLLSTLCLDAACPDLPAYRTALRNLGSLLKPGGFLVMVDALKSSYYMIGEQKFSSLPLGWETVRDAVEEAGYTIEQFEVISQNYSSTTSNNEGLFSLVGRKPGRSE
# [3] = test system: HEK293; assay: Cytotoxicity against human HEK293 cells overexpressing human NNMT assessed as reduction in ATP level measured after 24 hrs by CellTiter-glo luminescence assay; type: cell-based; settings: hek293, 24 h
# How it was run: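 Reported value is the peptide concentration giving a 20% decline in cellular ATP in NNMT-overexpressing HEK293 cells, with peptides tested up to 100 μM.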
# [4] = biological target: T2, Nicotinamide N-methyltransferase; assay: Inhibition of mouse recombinant NNMT using nicotinamide and SAM as substrate assessed as reduction in 1-methyl-nicotinamide formation incubated for 2 hrs by RapidFire Mass spectroscopy
smiles,measurement,setting,value
CN1C(=O)[C@@H]2CCCN2C(=O)[C@H](Cc2ccccc2)NC(=O)CSC[C@@H](C(N)=O)NC(=O)[C@H](Cc2ccc(C(N)=O)cc2)NC(=O)[C@@H]2Cc3ccccc3CN2C(=O)[C@@H]2CCCN2C(=O)[C@H](CCCNC(=N)N)NC(=O)[C@@H]1Cc1ccc(O)cc1 ({CH2CO}-FP[NMeY]RP[Tic][Phe(4-CONH2)]C-NH2; thioether N-8),IC50,[1],> 30000 nM
same,IC50,[2],> 30000 nM
N=C(N)NCCC[C@@H]1NC(=O)[C@H](Cc2ccc(O)cc2)NC(=O)[C@@H]2CCCN2C(=O)[C@H](Cc2ccccc2)NC(=O)CSC[C@@H](C(N)=O)NC(=O)[C@H](Cc2ccc(C(N)=O)cc2)NC(=O)[C@@H]2Cc3ccccc3CN2C(=O)[C@@H]2CCCN2C1=O ({CH2CO}-FPYRP[Tic][Phe(4-CONH2)]C-NH2; thioether N-8),IC50,[2],25 nM
same,CC20,[3],> 100000 nM
"CN(C)CCCC[C@@H]1NC(=O)[C@H](CC(C)(C)C)NC(=O)[C@@H]2C[C@@H](c3ccccc3)CN2C(=O)[C@H](Cc2ccccc2)N(C)C(=O)CSCCNC(=O)[C@H](Cc2ccc(-c3ccc(C(N)=O)cc3)cc2)NC(=O)[C@@H]2Cc3ccccc3CN2C(=O)[C@@H]2CC(F)(F)CN2C1=O (cyclo([Lys(Me2)][Pro(4,4-F2)][Tic][Bip(4'-CONH2)][NHCH2CH2SCH2CO][NMeF][Pro(trans-4-Ph)][tBuAla]))",IC50,[2],0.62 nM
same,CC20,[3],> 100000 nM
CC[C@H](C)[C@@H]1NC(=O)[C@H](CC(C)C)NC(=O)[C@@H]2CCCN2C(=O)[C@H](Cc2ccccc2)NC(=O)CSC[C@@H](C(N)=O)NC(=O)CNC(=O)[C@H](CCCCN)NC(=O)[C@H](CCCNC(=N)N)NC(=O)[C@@H]2CCCN2C(=O)[C@H](Cc2ccccc2)NC1=O ({CH2CO}-FPLIFPRKGC-NH2; thioether N-10),IC50,[4],> 30000 nM
CC(C)C[C@@H]1NC(=O)[C@@H]2CCCN2C(=O)[C@H](Cc2ccccc2)NC(=O)CSC[C@@H](C(N)=O)NC(=O)[C@H](Cc2ccc(-c3ccc(C(N)=O)cc3)cc2)NC(=O)[C@@H]2Cc3ccccc3CN2C(=O)[C@@H]2CCCN2C(=O)[C@H](CCCCN)NC1=O ({CH2CO}-FPLKP[Tic][Bip(4'-CONH2)]C-NH2; thioether N-8),CC20,[3],> 100000 nM
CN1C(=O)CSC[C@@H](C(N)=O)NC(=O)[C@H](Cc2ccc(C(N)=O)cc2)NC(=O)[C@@H]2Cc3ccccc3CN2C(=O)[C@@H]2CCCN2C(=O)[C@H](Cc2c[nH]cn2)NC(=O)[C@H](Cc2ccc(O)cc2)NC(=O)[C@@H]2CCCN2C(=O)[C@@H]1Cc1ccccc1 ({CH2CO}-[NMeF]PYHP[Tic][Phe(4-CONH2)]C-NH2; thioether N-8),IC50,[1],> 100000 nM
same,IC50,[2],> 100000 nM
CN1C(=O)CSC[C@@H](C(N)=O)NC(=O)[C@H](Cc2ccc(C(N)=O)cc2)NC(=O)[C@@H]2Cc3ccccc3CN2C(=O)[C@@H]2CCCN2C(=O)[C@H](Cc2cccnc2)NC(=O)[C@H](Cc2ccc(O)cc2)NC(=O)[C@@H]2CCCN2C(=O)[C@@H]1Cc1ccccc1 ({CH2CO}-[NMeF]PY[3Pal]P[Tic][Phe(4-CONH2)]C-NH2; thioether N-8),IC50,[1],> 100000 nM
same,IC50,[2],> 100000 nM
CC[C@H](C)[C@@H]1NC(=O)[C@H](CC(C)C)NC(=O)[C@@H]2CCCN2C(=O)[C@H](Cc2ccccc2)NC(=O)CSC[C@@H](C(=O)NCC(N)=O)NC(=O)CNC(=O)[C@H](CCCCN)NC(=O)[C@H](CCCNC(=N)N)NC(=O)[C@@H]2CCCN2C(=O)[C@H](Cc2ccccc2)NC1=O ({CH2CO}-FPLIFPRKGCG-NH2; thioether N-10),IC50,[4],243 nM
CC(C)C[C@@H]1NC(=O)[C@@H]2CCCN2C(=O)[C@H](Cc2ccccc2)NC(=O)CSC[C@@H](C(N)=O)NC(=O)[C@H](Cc2ccc(C(N)=O)cc2)NC(=O)[C@@H]2Cc3ccccc3CN2C(=O)[C@@H]2CCCN2C(=O)[C@H](CCCCN)NC1=O ({CH2CO}-FPLKP[Tic][Phe(4-CONH2)]C-NH2; thioether N-8),IC50,[2],40 nM
CN1C(=O)[C@H](Cc2ccc(O)cc2)NC(=O)[C@@H]2CCCN2C(=O)[C@H](Cc2ccccc2)NC(=O)CSC[C@@H](C(N)=O)NC(=O)[C@H](Cc2ccc(C(N)=O)cc2)NC(=O)[C@@H]2Cc3ccccc3CN2C(=O)[C@@H]2CCCN2C(=O)[C@@H]1CCCNC(=N)N ({CH2CO}-FPY[NMeR]P[Tic][Phe(4-CONH2)]C-NH2; thioether N-8),IC50,[2],277 nM
CN1C(=O)CSC[C@@H](C(N)=O)NC(=O)[C@H](Cc2ccc(C(N)=O)cc2)NC(=O)[C@@H]2Cc3ccccc3CN2C(=O)[C@@H]2CCCN2C(=O)[C@H](CCCNC(=N)N)NC(=O)[C@H](Cc2ccccc2)NC(=O)[C@@H]2CCCN2C(=O)[C@@H]1Cc1ccccc1 ({CH2CO}-[NMeF]PFRP[Tic][Phe(4-CONH2)]C-NH2; thioether N-8),IC50,[2],253 nM
"CN1C(=O)CSCCNC(=O)[C@H](Cc2ccc(-c3ccc(C(N)=O)cc3)cc2)NC(=O)[C@@H]2Cc3ccccc3CN2C(=O)[C@@H]2CC(F)(F)CN2C(=O)[C@@H]2CCCCN2C(=O)[C@H](CC(C)(C)C)NC(=O)[C@@H]2C[C@@H](c3ccccc3)CN2C(=O)[C@@H]1Cc1ccccc1 (cyclo([NMeF][Pro(trans-4-Ph)][tBuAla][Pip][Pro(4,4-F2)][Tic][Bip(4'-CONH2)][NHCH2CH2SCH2CO]))",CC20,[3],> 100000 nM
CC(C)C[C@@H]1NC(=O)[C@@H]2C[C@@H](C(F)(F)F)CN2C(=O)[C@H](Cc2ccccc2)NC(=O)CSC[C@@H](C(N)=O)NC(=O)[C@H](Cc2ccc(C(N)=O)cc2)NC(=O)[C@@H]2Cc3ccccc3CN2C(=O)[C@@H]2CCCN2C(=O)[C@H](CCCCN)NC1=O ({CH2CO}-F[X1]LKP[Tic][Phe(4-CONH2)]C-NH2; thioether N-8),IC50,[2],18 nM
CN1C(=O)CSC[C@@H](C(N)=O)NC(=O)[C@H](Cc2ccc(C(N)=O)cc2)NC(=O)[C@@H]2Cc3ccccc3CN2C(=O)[C@@H]2CCCN2C(=O)[C@H](CCCCN)NC(=O)[C@H](Cc2ccc(O)cc2)NC(=O)[C@@H]2CCCN2C(=O)[C@@H]1Cc1ccccc1 ({CH2CO}-[NMeF]PYKP[Tic][Phe(4-CONH2)]C-NH2; thioether N-8),IC50,[2],188 nM
CC(C)C[C@@H]1NC(=O)[C@@H]2C[C@@H](c3ccccc3)CN2C(=O)[C@H](Cc2ccccc2)NC(=O)CSC[C@@H](C(N)=O)NC(=O)[C@H](Cc2ccc(C(N)=O)cc2)NC(=O)[C@@H]2Cc3ccccc3CN2C(=O)[C@@H]2CCCN2C(=O)[C@H](CCCCN)NC1=O ({CH2CO}-F[Pro(trans-4-Ph)]LKP[Tic][Phe(4-CONH2)]C-NH2; thioether N-8),IC50,[2],1.2 nM
CC(C)C[C@@H]1NC(=O)[C@@H]2CCCN2C(=O)[C@H](Cc2ccccc2)NC(=O)CSC[C@@H](C(N)=O)NC(=O)[C@H](Cc2ccc(C(N)=O)cc2)NC(=O)[C@@H]2Cc3ccccc3CN2C(=O)[C@@H]2C[C@@H](C(F)(F)F)CN2C(=O)[C@H](CCCCN)NC1=O ({CH2CO}-FPLK[X1][Tic][Phe(4-CONH2)]C-NH2; thioether N-8),IC50,[2],263 nM
CC(C)C[C@@H]1NC(=O)[C@@H]2CCCN2C(=O)[C@H](Cc2ccccc2)N(C)C(=O)CSC[C@@H](C(N)=O)NC(=O)[C@H](Cc2ccc(C(N)=O)cc2)NC(=O)[C@@H]2Cc3ccccc3CN2C(=O)[C@@H]2CCCN2C(=O)[C@H](CCCNC(=N)N)NC1=O ({CH2CO}-[NMeF]PLRP[Tic][Phe(4-CONH2)]C-NH2; thioether N-8),IC50,[2],96 nM
